Reference: ChEMBL document CHEMBL4020830, “Design, Synthesis, and Evaluation of a Novel Series of Indole Sulfonamide Peroxisome Proliferator Activated Receptor (PPAR) α/γ/δ Triple Activators: Discovery of Lanifibranor, a New Antifibrotic Clinical Candidate” (J Med Chem, 2018)
The source made the active and inactive calls. The calls are words filed in the database; no cut-off is given here.

Experiments:
Mus musculus [1] = assay: Antidiabetic activity in C57BL/Ks mouse model of diabetic dyslipidemia assessed as decrease in plasma glucose level at 10 mg/kg, po qd administered via gavage for 10 days measured 4 hrs post last dose; assay type: functional, organism-based
Summary of the method: (§1)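 Homozygous male C57BL/Ks-db (db/db) mice were gavaged once daily at 10 or 30 mg/kg, for 5 or 10 days. Retro-orbital blood was drawn before treatment and 4 h after the last gavage. Glucose and triglycerides were measured in serum. Results are expressed as % variation on the final day versus the control group. Analysis was one-way ANOVA with Dunnett's test.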

Mus musculus [2] = assay: Antidiabetic activity in C57BL/Ks mouse model of diabetic dyslipidemia assessed as decrease in plasma glucose level at 30 mg/kg, po qd administered via gavage for 10 days measured 4 hrs post last dose; assay type: functional, organism-based; summary of the method: as §1
Mus musculus [3] = assay: Hypolipidemic activity in C57BL/Ks mouse model of diabetic dyslipidemia assessed as decrease in plasma triglyceride level at 10 mg/kg, po qd administered via gavage for 10 days measured 4 hrs post last dose; assay type: functional, organism-based; summary of the method: as §1
[4] = target: T1, Peroxisome proliferator-activated receptor delta (Mus musculus) (UniProt P35396); assay: Transactivation of PPARdelta in mouse C2C12 cells assessed increase in [14C]oleate beta-oxidation at 3 uM preincubated for 48 hrs followed by [14C]oleate addition during last 2 hrs of incubation period relative to control; assay type: cell-based
T1 sequence (whole entry): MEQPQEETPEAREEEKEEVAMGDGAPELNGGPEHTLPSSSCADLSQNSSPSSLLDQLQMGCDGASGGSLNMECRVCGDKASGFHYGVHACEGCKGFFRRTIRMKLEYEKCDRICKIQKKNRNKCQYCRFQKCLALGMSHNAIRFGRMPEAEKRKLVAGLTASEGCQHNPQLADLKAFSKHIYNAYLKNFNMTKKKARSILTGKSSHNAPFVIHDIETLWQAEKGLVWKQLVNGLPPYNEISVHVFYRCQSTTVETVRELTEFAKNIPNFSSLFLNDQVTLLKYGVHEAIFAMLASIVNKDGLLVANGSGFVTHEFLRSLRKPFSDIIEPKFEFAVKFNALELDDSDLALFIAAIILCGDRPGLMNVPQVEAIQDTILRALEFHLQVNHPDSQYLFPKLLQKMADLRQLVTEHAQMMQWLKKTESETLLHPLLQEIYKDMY
Summary of the method: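 Fatty acid beta-oxidation was used as the functional read-out. PPARα activity was tested in human hepatoma HuH7 cells and PPARδ activity in mouse myoblast C2C12 cells, at 1, 3, 10 and 30 µM. Values are % beta-oxidation, mean of at least 2 independent experiments run in triplicate, with single-experiment values flagged.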

[5] = target: T2, Peroxisome proliferator-activated receptor alpha (Mus musculus, UniProt P23204); assay: Transactivation of mouse GAL4-fused PPARalpha LBD expressed in African green monkey COS7 cells co-expressing 5Gal4 pGL3 TK Luc after overnight incubation by luciferase reporter gene assay; assay type: cell-based
T2 sequence (P23204 whole entry): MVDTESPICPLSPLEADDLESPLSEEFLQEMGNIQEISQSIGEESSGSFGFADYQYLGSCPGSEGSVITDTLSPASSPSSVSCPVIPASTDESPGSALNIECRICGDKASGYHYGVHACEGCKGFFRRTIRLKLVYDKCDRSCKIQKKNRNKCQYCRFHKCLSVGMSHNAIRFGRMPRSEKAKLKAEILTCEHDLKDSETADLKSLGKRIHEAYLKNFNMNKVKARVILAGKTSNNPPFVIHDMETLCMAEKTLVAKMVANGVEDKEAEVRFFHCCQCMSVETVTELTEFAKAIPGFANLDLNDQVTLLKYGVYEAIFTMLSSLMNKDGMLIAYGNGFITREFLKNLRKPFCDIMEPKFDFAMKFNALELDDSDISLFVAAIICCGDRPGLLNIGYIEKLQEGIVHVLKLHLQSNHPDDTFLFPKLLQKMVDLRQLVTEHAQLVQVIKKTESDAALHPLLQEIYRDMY
Summary of the method: (§2)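 Cell-based Gal-4 transactivation assay in COS-7 cells transfected with PPARα, PPARδ or PPARγ ligand-binding domain. EC50 and Emax were derived, with Emax as maximum activation in percent of control. EC50s are means of at least two independent experiments performed in triplicate.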

[6] = target: T3, Peroxisome proliferator-activated receptor gamma (Homo sapiens, UniProt P37231); assay: Transactivation of recombinant GST-tagged PPARgamma (unknown origin) expressed in Escherichia coli assessed as N-terminal biotin-labeled LCOR (39 to 63 residues) co-activator recruitment by TR-FRET assay
T3 sequence (P37231 whole entry): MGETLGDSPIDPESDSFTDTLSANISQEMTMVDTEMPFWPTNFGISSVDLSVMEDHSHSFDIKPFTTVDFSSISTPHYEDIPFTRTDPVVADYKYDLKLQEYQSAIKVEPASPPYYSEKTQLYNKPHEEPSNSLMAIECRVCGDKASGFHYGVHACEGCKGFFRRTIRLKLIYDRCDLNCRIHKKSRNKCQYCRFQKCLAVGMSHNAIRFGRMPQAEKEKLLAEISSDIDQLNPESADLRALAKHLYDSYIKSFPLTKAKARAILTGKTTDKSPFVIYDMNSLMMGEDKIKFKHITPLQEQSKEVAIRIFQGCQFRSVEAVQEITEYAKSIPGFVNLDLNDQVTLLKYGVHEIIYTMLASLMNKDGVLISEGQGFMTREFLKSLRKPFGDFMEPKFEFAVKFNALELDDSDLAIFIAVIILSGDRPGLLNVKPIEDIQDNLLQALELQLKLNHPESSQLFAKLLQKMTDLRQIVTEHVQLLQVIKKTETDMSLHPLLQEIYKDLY

Mus musculus [7] = assay: Antidiabetic activity in C57BL/Ks mouse model of diabetic dyslipidemia assessed as decrease in plasma glucose level administered via oral gavage qd for 5 days measured 4 hrs post last dose; assay type: functional; summary of the method: as §1
[8] = target: T4, Peroxisome proliferator-activated receptor alpha (Mus musculus) (UniProt P23204); assay: Transactivation of mouse GAL4-fused PPARalpha LBD expressed in African green monkey COS7 cells co-expressing 5Gal4 pGL3 TK Luc after overnight incubation by luciferase reporter gene assay relative to fenofibric acid; assay type: cell-based; summary of the method: as §2
T4 sequence (whole entry): T2 sequence (P23204 whole entry)

[9] = target: T3, Peroxisome proliferator-activated receptor gamma
[10] = target: T3, Peroxisome proliferator-activated receptor gamma; remark: listed apart in the source
Mus musculus [11] = assay: Reduction in plasma triglyceride level in C57Bl6/J mouse model of CCl4-induced liver fibrosis at 3 to 30 mg/kg, po qd for 3 weeks; assay type: functional, organism-based
Summary of the method: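 CCl4-induced liver fibrosis mice were dosed orally once daily at 3, 10 or 30 mg/kg for 3 weeks. Controls were CCl4-vehicle, vehicle oil and saline-injected groups. Liver collagen was scored by picrosirius red staining of histological sections. Plasma triglycerides and adiponectin were also measured. Analysis was one-way ANOVA with Dunnett's test.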

Activity [4] | EC50 [5] | EC50 [6] | Emax [8] | EC50 [9] | EC50 [10] | SMILES | Activity (Mus musculus [1]) | Activity (Mus musculus [2]) | Activity (Mus musculus [3]) | Activity (Mus musculus [7]) | Activity (Mus musculus [11])
 |  |  |  |  |  | O=C(O)CCc1cc2cc(Cl)ccc2n1S(=O)(=O)c1ccccc1 | inactive | Active | inactive |  | 
37% | 366 nM | 727 nM | 72% | 1480 nM | 1140 nM | O=C(O)CCCc1cc2cc(Cl)ccc2n1S(=O)(=O)c1ccc2ncsc2c1 [LANIFIBRANOR] |  |  |  | Dose-dependent effect | Active
